pIC50, pKi: −log10 of the molar value. Calls of active or inactive are those of the source. The rule behind the calls is not given here.
How the values were obtained:
Influenza A virus [1] = assay: (§1) Antiviral activity against Influenza A virus WU95 expressing Influenza A virus (A/Netherlands/178/1995(H3N2)) H3 hemagglutinin infected in MDCK2 cells preincubated with virus for 4 hrs followed by cell infection and measured at 7 hrs post-infection by DAPI staining-based assay; type: functional, organism-based
Outline: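 Single-cycle infection: WU95 in Opti-mem was preincubated 4 h at room temperature with varying compound concentrations. Confluent MDCK-II cells were inoculated in triplicate at MOI 0.005 and fixed at 7 h post-infection in methanol (−20 °C, 5 min). Cells were immunostained for nucleoprotein (HB65, Alexa 488 secondary), counterstained with DAPI, and infected cells per well were counted.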

[2] = Inhibition of Influenza A virus (A/Netherlands/178/1995(H3N2)) H3 hemagglutinin expressed in Influenza virus WU95 assessed as reduction in human erythrocytes hemagglutination preincubated for 4 hrs followed by erythrocytes addition and measured after 2 hrs; type: cell-based
Outline: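 Four hemagglutination units of virus were preincubated 4 h at room temperature with limiting compound dilutions in the presence of oseltamivir carboxylate. Then 0.5% (v/v) erythrocytes were added for 2 h at 4 °C. The lowest inhibiting concentration was recorded; two experiments were run in duplicate and means are reported.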

[3] = tested on: Influenza A virus (A/Netherlands/178/1995(H3N2)); assay: Potency index, ratio of compound 8 IC50 to test compound IC50 for Inhibition of Influenza A virus (A/Netherlands/178/1995(H3N2)) H3 hemagglutinin expressed in Influenza virus WU95 assessed as reduction in human erythrocytes hemagglutination; type: cell-based
[4] = tested on: Influenza A virus (A/Netherlands/178/1995(H3N2)); assay: Potency index, ratio of compound 7 IC50 to test compound IC50 for inhibition of sensor loaded biotinylated-LAMP1 binding to Influenza A virus (A/Netherlands/178/1995(H3N2)) H3 hemagglutinin expressed in Influenza virus WU95
MDCK-II = assay: Cytotoxicity against MDCK2 cells assessed as reduction in cell viability measured after 24 hrs by WST1 assay; type: cell-based, Canis lupus familiaris; settings: dog
Outline: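 MDCK-II cells were incubated 24 h in Opti-mem with compounds at different concentrations. Cell number and viability were then read by WST-1 assay.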

[5] = tested on: Influenza A virus (A/duck/Hunan/795/2002(H5N1)); assay: Inhibition of sensor loaded biotinylated-LAMP1 binding to Influenza A virus (A/duck/Hunan/795/2002 (H5N1)) […] expressed in Influenza virus H5N1 by biolayer interferometric analysis relative to control
[6] = tested on: Influenza A virus (A/Bilthoven/1761/1976(H3N2)); assay: Inhibition of sensor loaded biotinylated-LAMP1 binding to Influenza A virus (A/Bilthoven/1761/1976(H3N2)) H3 hemagglutinin expressed in Influenza virus VI75 at 3 uM by biolayer interferometric analysis
Outline: (§2)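 BLI with streptavidin sensors loaded to saturation with biotinylated LAMP1 (PBS, pH 7.4). VI75 virus was preincubated 4 h at room temperature with 3 µM compound, without or with 10 µM oseltamivir carboxylate. Initial virus binding rate was compared with a compound-free control.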

[7] = Inhibition of sensor loaded biotinylated-LAMP1 binding to Influenza A virus (A/Netherlands/178/1995(H3N2)) H3 hemagglutinin expressed in Influenza virus WU95 in presence of NA inhibitor oseltamivir carboxylate by biolayer interferometric analysis
Outline: (§3)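 OctetRed BLI: streptavidin sensors were saturated with biotinylated LAMP1 in PBS pH 7.4. They were dipped into WU95 (8 HAU, 2.5 × 10^8 particles per well) preincubated 4 h at room temperature with compound and 10 µM (end concentration) oseltamivir carboxylate. Initial binding rate was compared with a no-compound control.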

[8] = Inhibition of sensor loaded biotinylated-LAMP1 binding to Influenza A virus (A/Netherlands/602/2009(H1N1)) […] by biolayer interferometric analysis
[9] = tested on: Influenza A virus (A/Netherlands/178/1995(H3N2)); assay: Inhibition of sensor loaded biotinylated-LAMP1 binding to Influenza A virus (A/Netherlands/178/1995(H3N2)) H3 hemagglutinin expressed in Influenza virus WU95 at 3 uM in presence of NA inhibitor oseltamivir carboxylate by biolayer interferometric analysis; outline: as §3
[10] = tested on: Influenza A virus (A/Bilthoven/1761/1976(H3N2)); assay: Inhibition of sensor loaded biotinylated-LAMP1 binding to Influenza A virus (A/Bilthoven/1761/1976(H3N2)) H3 hemagglutinin expressed in Influenza virus VI75 at 3 uM in presence of NA inhibitor oseltamivir carboxylate by biolayer interferometric analysis; outline: as §2
Influenza A virus [11] = assay: as §1, with “cells assessed as reduction in virus-induced cytopathogenicity” for “cells”, “after 3 days” for “at 7 hrs post-infection”; type: functional, organism-based
Outline: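 WU95 virus was preincubated 4 h at room temperature in Opti-mem with varying compound concentrations. It was then inoculated onto confluent MDCK-II cells at MOI 0.005 and held 3 days with 1 µg/ml TPCK-trypsin to allow multiple rounds of infection. Cells were fixed and DAPI-stained, and monolayers inspected visually; absence of stained cells was taken as cell killing.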

## CC(=O)N[C@H]1[C@H](O[C@H]2[C@@H](O)[C@@H](CO)O[C@@H](O[C@H]3[C@H](O)[C@@H](O)[C@H](n4cc(-c5ccc(-c6cn(CCCC(=O)Nc7cccc(-c8cc(-c9cccc(NC(=O)CCCn%10cc(-c%11ccc(-c%12cn([C@@H]%13O[C@H](CO)[C@@H](O[C@@H]%14O[C@H](CO)[C@H](O)[C@H](O[C@@H]%15O[C@H](CO)[C@@H](O[C@@H]%16O[C@H](CO[C@]%17(C(=O)O)C[C@H](O)[C@@H](NC(C)=O)[C@H]([C@H](O)[C@H](O)CO)O%17)[C@H](O)[C@H](O)[C@H]%16O)[C@H](O)[C@H]%15NC(C)=O)[C@H]%14O)[C@H](O)[C@H]%13O)nn%12)cc%11)nn%10)c9)cc(-c9cccc(NC(=O)CCCn%10cc(-c%11ccc(-c%12cn([C@@H]%13O[C@H](CO)[C@@H](O[C@@H]%14O[C@H](CO)[C@H](O)[C@H](O[C@@H]%15O[C@H](CO)[C@@H](O[C@@H]%16O[C@H](CO[C@]%17(C(=O)O)C[C@H](O)[C@@H](NC(C)=O)[C@H]([C@H](O)[C@H](O)CO)O%17)[C@H](O)[C@H](O)[C@H]%16O)[C@H](O)[C@H]%15NC(C)=O)[C@H]%14O)[C@H](O)[C@H]%13O)nn%12)cc%11)nn%10)c9)c8)c7)nn6)cc5)nn4)O[C@@H]3CO)[C@@H]2O)O[C@H](CO)[C@@H](O[C@@H]2O[C@H](CO[C@]3(C(=O)O)C[C@H](O)[C@@H](NC(C)=O)[C@H]([C@H](O)[C@H](O)CO)O3)[C@H](O)[C@H](O)[C@H]2O)[C@@H]1O
Influenza A virus [1]
  pIC50: 5.36
[2]
  pKi: 5.03
[3]
  Ratio IC50: 38
[4]
  Ratio IC50: 428
MDCK-II
  Activity: Non-Toxic
[5]
  Imax: 50%
[6]
  inhibition: Active
[7]
  pIC50: 6.15
[8]
  pIC50: 5.57
[9]
  inhibition: Active
[10]
  inhibition: Active
Influenza A virus [11]
  Activity: Active
